A selection: hits, their analogues and other compounds. The true share with any hit is near 2%.
UHRF1 MBD2 ctr = blocks human UHRF1 binding to methylated DNA; AID 687016; inhibition, % at 4.4 µM; UHRF1 binding to methylated oligo, TR-FRET; Q96T88; actives 0.75% (n = 370,000); in the data active means inhibition above about 21%;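 further: UHRF1 SRA domain binding a hemimethylated CpG hairpin DNA probe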
TCR CD3 inh = human TCR-CD3 binding inhibition | TAMRA-labeled TCR probe fluorescence, biochemical | inhibition, % at 9.4 µM | actives 0.37% (n = 360,000); in the data active means inhibition above about 19%;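 further: recombinant mutant TCR 2C K166C tagged with TAMRA read by polarization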
LEDGF integ inh = blocks HIV-1 LEDGF/p75-dependent DNA integration; TR-FRET IN-LEDGF/p75 DNA integration, Eu/Cy5; inhibition, % at 3.7 µM; actives 0.64% (n = 370,000);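 active means inhibition above the screen-wide mean plus 3 SD, cut at about 13% in these data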;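 further: signal is the Cy5 over europium emission ratio at 671 and 618 nm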
MBD2 inh = inhibitors of human MBD2 binding to methylated oligonucleotide; Q9UBB5; TR-FRET; inhibition, % at 4.4 µM; actives 0.31% (n = 370,000); in the data active means inhibition above about 13%
Target sequence (Q9UBB5 whole entry, looked up): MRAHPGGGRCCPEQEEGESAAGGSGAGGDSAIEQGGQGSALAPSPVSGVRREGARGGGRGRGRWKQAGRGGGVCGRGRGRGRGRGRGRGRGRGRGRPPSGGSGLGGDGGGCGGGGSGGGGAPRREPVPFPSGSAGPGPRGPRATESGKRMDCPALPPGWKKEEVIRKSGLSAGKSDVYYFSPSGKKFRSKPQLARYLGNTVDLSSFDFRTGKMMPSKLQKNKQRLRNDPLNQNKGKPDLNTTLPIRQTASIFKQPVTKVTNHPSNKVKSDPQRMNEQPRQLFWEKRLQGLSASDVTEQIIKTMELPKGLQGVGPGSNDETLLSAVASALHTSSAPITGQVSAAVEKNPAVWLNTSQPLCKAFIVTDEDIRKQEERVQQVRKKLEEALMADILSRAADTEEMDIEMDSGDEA
ASAP1 GAP inh = inhibitors of human ASAP1 ArfGAP activity; Q9ULH1; ASAP1-stimulated ARF1 GTP hydrolysis, GDP FP detection; inhibition, % at 16.5 µM; actives 0.19% (n = 360,000); AID 624377; in the data active means inhibition above about 25%
ARFGAP1 inhibitor = inhibits rat ARF GTPase activating protein 1. Arfgap1-stimulated ARF1 GTP hydrolysis, GDP FP detection. Q62848. AID 651572. actives 0.26% (n = 360,000). inhibition, % at 16.5 µM;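 active means inhibition above a per-plate limit, mean inhibition of low control wells plus 3 SD, cut at about 25% in these data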
Target sequence (Q62848 1-136 limits assumed): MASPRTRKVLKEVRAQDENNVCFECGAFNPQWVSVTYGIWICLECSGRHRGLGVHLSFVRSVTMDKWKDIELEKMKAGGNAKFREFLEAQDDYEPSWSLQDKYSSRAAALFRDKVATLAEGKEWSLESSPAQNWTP
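Replicates: Single well per compound | Assay system: Truncated rat Arfgap1 GAP domain | Control set: No-Arfgap1 wells (100%) versus DMSO full-reaction wells (0%) | Times: Enzyme reaction 120 min at 25 °C after 20 min preincubation | Reagent: Human ARF1(Δ1-17)-GTP substrate | Measured by: Tracer-displacement fluorescence polarization with EDTA stop, 620/688 nm | Measure: Percent inhibition of Arfgap1-stimulated GTP hydrolysis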
Large screens that a line does not name were inactive.

Cc1occc1C(=O)N(Cc1nc(-c2ccccc2)no1)C(C)C	UHRF1 MBD2 ctr 23.9
CN1C2CCC1CC(OC(c1ccccc1)c1ccccc1)C2 (configuration not stated)	none
CS(=O)(=O)c1ccc(Cl)c(NC(=O)CN2CCN(C(=O)c3cccs3)CC2)c1	UHRF1 MBD2 ctr 23
COc1ccc2c(c1)c(=O)oc1cc(OCC(=O)N3CCCC(C)C3)ccc12 (configuration not stated)	ASAP1 GAP inh 41, ARFGAP1 inhibitor 43
Cc1ccc(Cn2c(-c3nonc3N)nc3ccccc32)cc1	none
CC(C)N1CCCCC(NC(=O)c2ccc(F)c(F)c2)C1=O (configuration not stated)	none (no result: TCR CD3 inh, ASAP1 GAP inh, ARFGAP1 inhibitor)
COc1ccccc1C(=O)NCCC(=O)N1CCCC(C)C1 (configuration not stated)	none
CCCCC1CC2=C(C(=O)OC(C)(C)O2)C(c2ccc3ccccc3c2)O1 (configuration not stated)	none
Cc1ccc(NC(=O)N/C=C/c2ccco2)cc1	LEDGF integ inh 14
Cc1cc(C)nc(SCc2ccc(F)cc2)n1	UHRF1 MBD2 ctr 23
Cc1ccccc1CC(=O)NCC1CCCCC1	UHRF1 MBD2 ctr 40
O=C(CCCCCNC(=O)c1ccccc1)N/N=C/c1ccc(O)cc1O	UHRF1 MBD2 ctr 20.9
CC(C)N1CCc2c(sc(NC(=S)NC(=O)c3ccccc3)c2C#N)C1	MBD2 inh 21
COc1cccc(/C=N\N2CCN(c3ccc(C)cc3)CC2)c1O	none (no result: TCR CD3 inh, ASAP1 GAP inh, ARFGAP1 inhibitor)
CC1CCCC(C)N1C(=O)c1cc2ncc(CCCl)cn2n1 (configuration not stated)	UHRF1 MBD2 ctr 50.8
COc1ccc(C2=NNC(=O)CC2)cc1	UHRF1 MBD2 ctr 23
Cc1ccc(C)c(S(=O)(=O)N2CCCOC2CNC(=O)C(=O)NCc2ccco2)c1 (configuration not stated)	none
COc1ccc2c(c1)c(=O)oc1cc(OCC(=O)N3CCc4ccccc4C3)ccc12	UHRF1 MBD2 ctr 39, MBD2 inh 21
Cc1ccc(C(=O)NNC(=O)Cc2ccccc2)cc1	none
C=CCN(C(=O)[C@@H](C1CC1)[C@@H](O)c1ccc2ccccc2c1)c1ccccc1	none (no result: TCR CD3 inh, ASAP1 GAP inh, ARFGAP1 inhibitor)
CCCC(=O)NCc1ccc2c(c1)cc(C)n2C	ARFGAP1 inhibitor 33
Oc1cccc(C=NCc2ccccc2)c1O	TCR CD3 inh 29, LEDGF integ inh 65
Cc1ccc(-n2nc(-c3ccco3)cc2C(=O)O)cc1	UHRF1 MBD2 ctr 31
NC(=O)C1CC(=O)N(c2ccc(OCc3c(Cl)cccc3Cl)cc2)C1 (configuration not stated)	UHRF1 MBD2 ctr 23
CCCCc1nc(Cl)c(C#N)c2c1CCCC2	UHRF1 MBD2 ctr 38
COc1ccc(CC(=O)Oc2ccc(C)cc2C)cc1	none
Cn1ccc2c(-c3cccc4ccccc34)cc3c(c21)C1CCC3C1 (configuration not stated)	none
N#CC(C#N)=Cc1cccn1-c1ccc(C(=O)O)cc1	UHRF1 MBD2 ctr 43
Cc1nc2sc(C(=O)NCc3ccncc3)c(N)c2c(C)c1Cl	none (no result: TCR CD3 inh, ASAP1 GAP inh, ARFGAP1 inhibitor)
Cc1ccc(S(=O)c2ccc([N+](=O)[O-])c3nonc23)cc1 (configuration not stated)	none
CCOC(=O)c1cc(-c2ccco2)nn1-c1ccc(C)cc1	none
Nc1cc(OCc2ccccc2)ccc1OCc1ccccc1	none
O=C1CSC(c2ccco2)N1 (configuration not stated)	none
COc1ccc(NC(=S)Nc2ncccc2C)c(OC)c1	UHRF1 MBD2 ctr 25
Cc1nc2ccc(C(=O)N3c4ccccc4CC3C)cc2s1 (configuration not stated)	UHRF1 MBD2 ctr 23
O=C1CCCN1CC1CCCN(Cc2nc(COc3ccccc3)no2)C1 (configuration not stated)	UHRF1 MBD2 ctr 23.5
CCCS(=O)(=O)NC(=O)C1(C)CCN(C(=O)c2c(F)cccc2F)C1 (configuration not stated)	none
Cc1ccc(CN2CCCCC(NC(=O)c3ccc4ccccc4c3)C2=O)cc1 (configuration not stated)	none (no result: TCR CD3 inh, ASAP1 GAP inh, ARFGAP1 inhibitor)
O=C(Cn1cc(SCc2ccccc2Cl)c2ccccc21)N1CCOCC1	UHRF1 MBD2 ctr 24
Oc1ccc2ccccc2c1C=Nn1c(-c2n[nH]c3c2CCC3)n[nH]c1=S	none (no result: TCR CD3 inh, ASAP1 GAP inh, ARFGAP1 inhibitor)
Cc1ccc(S(=O)(=O)NCc2ccccc2)cc1C(=O)N(C)CC(=O)Nc1ccccc1Br	UHRF1 MBD2 ctr 22
COc1ccccc1CN(C)C(=O)C1CCCN(c2nc3ccccc3o2)C1 (configuration not stated)	none (no result: TCR CD3 inh, ASAP1 GAP inh, ARFGAP1 inhibitor)
Cc1ccn2c(Cc3ccccc3)c(-c3ccccc3)nc2c1	UHRF1 MBD2 ctr 21
COc1ccccc1CNC(=O)c1ccc(-c2ccccc2)cc1	UHRF1 MBD2 ctr 26.2
Cn1c(=O)c2c(ncn2CC(=O)O)n(C)c1=O	none
CC(=O)c1nn(-c2ccc(Cl)cc2)cc1C(=O)c1ccc(C)cc1	UHRF1 MBD2 ctr 26
CCCc1nc2ccc(Cl)cn2c1Cc1ccc(C)cc1	UHRF1 MBD2 ctr 21.3
N#C/C(=C\c1ccncc1)c1nc2ccccc2c(=O)[nH]1	UHRF1 MBD2 ctr 44
COCCNC(=O)C1CCCN(C(=O)c2cc(C(C)(C)C)nn2C)CC1 (configuration not stated)	UHRF1 MBD2 ctr 25
O=C(NN1C(=O)/C(=C\c2cccnc2)SC1=S)c1ccco1	UHRF1 MBD2 ctr 47
COC(=O)[C@]12CCCCC=C1N(Cc1ccc(OC)cc1)C(=O)[C@@H]2CC(=O)N1CCCCC1	none (no result: TCR CD3 inh, ASAP1 GAP inh, ARFGAP1 inhibitor)
O=C(NCc1cc(Cl)cc(Cl)c1)c1ccc2nc(COCCO)[nH]c2c1	UHRF1 MBD2 ctr 21
Cc1ccc(-c2cc(-c3ccccc3Cl)[nH]n2)c(O)c1	none
CC1CN(C(=O)c2cccc(S(=O)(=O)N3CCN(c4ccccc4)CC3)c2)CC(C)O1 (configuration not stated)	none
CN(C)CCNC(=O)C1CCCNC1=O (configuration not stated)	none
CC(NC(=O)c1ccc(F)cc1)C1CC2CCC1C2 (configuration not stated)	UHRF1 MBD2 ctr 88
CCN1Cc2nnn(Cc3ccc(C)cc3)c2-c2ccccc2S1(=O)=O	none (no result: TCR CD3 inh, ASAP1 GAP inh, ARFGAP1 inhibitor)
Cc1nn(C)c(C)c1N1C(=O)c2cccc3c(Br)ccc(c23)C1=O	UHRF1 MBD2 ctr 22

Bioassay records (PubChem BioAssay)
